SMILES strings stand for the structures. Active and inactive are the calls of the source. No cut-off for these calls is given here. Some results are limits rather than exact numbers.

Experiment [1] deals with T1, P2Y purinoceptor 4 (Homo sapiens, UniProt P51582). As to the kind of experiment: Agonist activity at human recombinant P2Y4 receptor expressed in human 1321N1 cells assessed as [3H]inositol phosphate production after 30 mins by scintillation proximity assay. The format is functional, cell-based. The method, boiled down: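 Stable 1321N1 human astrocytoma lines expressing human P2Y2, P2Y4 or P2Y6 were seeded at 20,000 cells/well two days ahead. They were labelled for 16 h with 1.0 μCi myo-[3H]inositol in serum-free, inositol-free DMEM. Cells were then challenged with agonist in HEPES pH 7.3/HBSS containing LiCl for 30 min at 37°C. The reaction was stopped with ice-cold 50 mM formic acid and [3H]inositol phosphates were read by SPA.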
T1 sequence (P51582 whole entry): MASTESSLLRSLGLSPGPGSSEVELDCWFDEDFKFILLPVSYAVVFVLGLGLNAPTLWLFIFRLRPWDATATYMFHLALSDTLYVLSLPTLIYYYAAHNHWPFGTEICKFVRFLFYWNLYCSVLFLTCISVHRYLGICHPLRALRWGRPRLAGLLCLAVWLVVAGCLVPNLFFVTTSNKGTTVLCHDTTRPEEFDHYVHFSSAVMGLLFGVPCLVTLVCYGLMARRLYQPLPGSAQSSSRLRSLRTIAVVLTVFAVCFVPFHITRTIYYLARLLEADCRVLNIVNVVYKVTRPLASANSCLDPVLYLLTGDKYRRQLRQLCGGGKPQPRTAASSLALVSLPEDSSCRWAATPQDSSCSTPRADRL
(SPA uses beads or plates that emit light when radiolabelled molecules are held near them.)

The target in experiment [2] is T2, P2Y purinoceptor 2 (Homo sapiens, UniProt P41231). Nature of the experiment: Agonist activity at human recombinant P2Y2 receptor expressed in human 1321N1 cells assessed as [3H]inositol phosphate production after 30 mins by scintillation proximity assay. Type of experiment: functional, cell-based. The method, boiled down:
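Stable 1321N1 human astrocytoma lines expressing human P2Y2, P2Y4 or P2Y6 were seeded at 20,000 cells/well two days ahead. Cells were then challenged with agonist in HEPES pH 7.3/HBSS containing LiCl for 30 min at 37°C. The reaction was stopped with ice-cold 50 mM formic acid and [3H]inositol phosphates were read by SPA.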

In experiment [3] the target is T3, P2Y purinoceptor 6 (Homo sapiens, UniProt Q15077). Nature of the experiment: Agonist activity at human recombinant P2Y6 receptor expressed in human 1321N1 cells assessed as [3H]inositol phosphate production after 30 mins by scintillation proximity assay. Type of experiment: functional, cell-based. The method, boiled down:
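1321N1 astrocytoma cells stably expressing human P2Y6, seeded 2 days ahead and labelled 16 h with myo-[3H]inositol in serum-free inositol-free DMEM. Agonist added as five-fold concentrate in HEPES pH 7.3/HBSS with 50 mM LiCl, 30 min at 37°C. Stopped with ice-cold 50 mM formic acid. EC50 from four-parameter logistic fit; triplicates, three to six experiments; UDP reference curve.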

Experiment [4] concerns the target T2, P2Y purinoceptor 2. As to the kind of experiment: Ratio of EC50 for human recombinant P2Y2 receptor expressed in human 1321N1 cells to EC50 for human recombinant P2Y4 receptor expressed in human 1321N1 cells. The format is cell-based.
The test system of the next experiment is 1321-N1. As to the kind of experiment: Ratio of EC50 for human recombinant P2Y6 receptor expressed in human 1321N1 cells to EC50 for human recombinant P2Y4 receptor expressed in human 1321N1 cells. Type of experiment: cell-based.
Experiment [5] concerns the target T2, P2Y purinoceptor 2. As to the kind of experiment: Agonist activity at human recombinant P2Y2 receptor expressed in human 1321N1 cells assessed as [3H]inositol phosphate production at 10 uM after 30 mins by scintillation proximity assay. The format is functional, cell-based.
The target of experiment [6] is T3, P2Y purinoceptor 6. As to the kind of experiment: Agonist activity at human recombinant P2Y6 receptor expressed in human 1321N1 cells assessed as [3H]inositol phosphate production at 10 uM after 30 mins by scintillation proximity assay. Type of experiment: functional, cell-based.
In experiment [7] the target is T1, P2Y purinoceptor 4. Nature of the experiment: Agonist activity at human recombinant P2Y4 receptor expressed in human 1321N1 cells assessed as [3H]inositol phosphate production at 10 uM after 30 mins by scintillation proximity assay. The format is functional, cell-based.

T2 sequence (P41231 whole entry): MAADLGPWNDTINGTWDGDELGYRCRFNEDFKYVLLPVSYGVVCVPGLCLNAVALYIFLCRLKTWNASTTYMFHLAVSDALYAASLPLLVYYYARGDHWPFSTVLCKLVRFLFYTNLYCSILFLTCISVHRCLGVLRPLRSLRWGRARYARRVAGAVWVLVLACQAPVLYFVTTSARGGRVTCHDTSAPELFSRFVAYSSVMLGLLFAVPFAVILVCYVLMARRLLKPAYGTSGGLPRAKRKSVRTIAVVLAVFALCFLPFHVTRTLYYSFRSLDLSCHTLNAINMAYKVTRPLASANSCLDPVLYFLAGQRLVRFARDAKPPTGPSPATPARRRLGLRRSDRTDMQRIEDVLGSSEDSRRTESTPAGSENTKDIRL
T3 sequence (Q15077 whole entry): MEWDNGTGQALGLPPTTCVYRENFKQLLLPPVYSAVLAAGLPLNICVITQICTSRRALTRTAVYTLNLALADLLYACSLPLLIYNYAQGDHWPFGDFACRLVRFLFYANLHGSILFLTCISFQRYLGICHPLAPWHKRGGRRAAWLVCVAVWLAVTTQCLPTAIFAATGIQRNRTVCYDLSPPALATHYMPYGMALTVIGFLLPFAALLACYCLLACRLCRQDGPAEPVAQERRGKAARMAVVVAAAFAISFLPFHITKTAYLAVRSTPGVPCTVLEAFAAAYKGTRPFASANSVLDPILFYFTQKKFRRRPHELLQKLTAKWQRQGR

On to `O=c1ccn([C@@H]2O[C@H](COP(=O)(O)OP(=O)(O)OP(=O)(O)O)[C@@H](O)[C@H]2O)c(=O)[nH]1` [URIDINE TRIPHOSPHATE], for which the concentration for a half-maximal effect (EC50) is 80 nM on P2Y purinoceptor 4 [1] and 55 nM at P2Y purinoceptor 2 [2].
In the same order, the values of `CC(C)(C)ONc1ccn([C@@H]2O[C@H](COP(=O)(O)OP(=O)(O)OP(=O)(O)O)[C@@H](O)[C@H]2O)c(=O)n1` are 2110 nM and 1500 nM.
Regarding `CC(=O)N[C@H]1[C@@H](OP(=O)(O)OP(=O)(O)OP(=O)(O)OP(=O)(O)OC[C@H]2O[C@@H](n3ccc(=O)[nH]c3=O)[C@H](O)[C@@H]2O)O[C@H](CO)[C@@H](O)[C@@H]1O`, the EC50 on P2Y purinoceptor 6 [3] amounted to 5460 nM; at P2Y purinoceptor 4 [1] it was 910 nM; on P2Y purinoceptor 2 [2] it was 1890 nM.
As for `O=c1ccn([C@@H]2O[C@H](COP(=O)(O)OP(=O)(O)OP(=O)(O)OP(=O)(O)O[C@H]3O[C@H](CO)[C@H](O)[C@H](O)[C@H]3O)[C@@H](O)[C@H]2O)c(=O)[nH]1`, the 50% effective concentration (EC50) on P2Y purinoceptor 2 [2] was found to be 940 nM.
As for `O=c1[nH]/c(=N\OCCCc2ccccc2)ccn1[C@@H]1O[C@H](COP(=O)(O)OP(=O)(O)OP(=O)(O)O)[C@@H](O)[C@H]1O`, the Ratio EC50 stood at 28 at P2Y purinoceptor 2 [4] and 32 in the experiment with 1321-N1.
Regarding `O=c1ccn([C@@H]2O[C@H](COP(=O)(O)OP(=O)(O)OP(=O)(O)OP(=O)(O)Oc3ccc(Cl)cc3)[C@@H](O)[C@H]2O)c(=O)[nH]1`, on P2Y purinoceptor 2 [2], the half-maximal effective concentration (EC50) amounted to 6600 nM.
Consider `COc1ccc(OP(=O)(O)OP(=O)(O)OP(=O)(O)OP(=O)(O)OC[C@H]2O[C@@H](n3ccc(=O)[nH]c3=O)[C@H](O)[C@@H]2O)cc1`, for which the Activity at P2Y purinoceptor 2 [5], at P2Y purinoceptor 6 [6] and at P2Y purinoceptor 4 [7] was less than 50% throughout.
As for `O=c1ccn([C@@H]2O[C@H](COP(=O)(O)OP(=O)(O)OP(=O)(O)OP(=O)(O)O[C@H]3O[C@H](CO)[C@@H](O)[C@H](O)[C@@H]3O)[C@@H](O)[C@H]2O)c(=O)[nH]1`, the half-maximal effective concentration (EC50) at P2Y purinoceptor 6 [3] came to 12100 nM; on P2Y purinoceptor 4 [1] it was 4480 nM; at P2Y purinoceptor 2 [2], 3720 nM.
For the molecule `COc1cccc(OP(=O)(O)OP(=O)(O)OP(=O)(O)OP(=O)(O)OC[C@H]2O[C@@H](n3ccc(=O)[nH]c3=O)[C@H](O)[C@@H]2O)c1`, the Activity at P2Y purinoceptor 2 [5] and on P2Y purinoceptor 6 [6] was less than 50% throughout. Further, the outcome on P2Y purinoceptor 4 [7] was inactive.
Take `CC(C)(C)O/N=c1/ccn([C@@H]2O[C@H](COP(=O)(O)OP(=O)(O)OP(=O)(O)O)[C@@H](O)[C@H]2O)c(=O)[nH]1`: the Activity at P2Y purinoceptor 6 [6] is less than 50%.
In the case of `O=c1ccn([C@@H]2O[C@H](COP(=O)(O)OP(=O)(O)OP(=O)(O)OP(=O)(O)Oc3cccc([N+](=O)[O-])c3)[C@@H](O)[C@H]2O)c(=O)[nH]1`, on P2Y purinoceptor 6 [6], the Activity is less than 50%. Besides, the half-maximal effective concentration (EC50) at P2Y purinoceptor 4 [1] turned out to be 2540 nM; at P2Y purinoceptor 2 [2] it was 3330 nM.
For `O=c1ccn([C@@H]2O[C@H](COP(=O)(O)OP(=O)(O)OP(=O)(O)OP(=O)(O)O[C@H]3O[C@H](CO)[C@@H](F)[C@H](O)[C@H]3O)[C@@H](O)[C@H]2O)c(=O)[nH]1`, the 50% effective concentration (EC50) on P2Y purinoceptor 6 [3] came out at 1640 nM; on P2Y purinoceptor 4 [1] it was 220 nM; on P2Y purinoceptor 2 [2] it was 620 nM.
Take `O=c1ccn([C@@H]2O[C@H](COP(=O)(O)OP(=O)(O)OP(=O)(O)OP(=O)(O)Oc3ccc([N+](=O)[O-])cc3)[C@@H](O)[C@H]2O)c(=O)[nH]1`: the Activity at P2Y purinoceptor 6 [6] and on P2Y purinoceptor 4 [7] was less than 50% in each case. For the same molecule, at P2Y purinoceptor 2 [2], the EC50 is 4850 nM.
For `CONc1ccn([C@@H]2O[C@H](COP(=O)(O)OP(=O)(O)OP(=O)(O)OP(=O)(O)O[C@H]3O[C@H](CO)[C@@H](O)[C@H](F)[C@H]3O)[C@@H](O)[C@H]2O)c(=O)n1`, the half-maximal effective concentration (EC50) on P2Y purinoceptor 6 [3] was 1440 nM; at P2Y purinoceptor 4 [1], 310 nM; at P2Y purinoceptor 2 [2], 500 nM.
In the same order, the values of `O=c1ccn([C@@H]2O[C@H](COP(=O)(O)OP(=O)(O)OP(=O)(O)OP(=O)(O)O[C@H]3O[C@H](CO)[C@@H](O)[C@@H](O)[C@H]3O)[C@@H](O)[C@H]2O)c(=O)[nH]1` are 1170 nM, 183 nM and 770 nM.
The like results for `O=C(O)[C@H]1O[C@H](OP(=O)(O)OP(=O)(O)OP(=O)(O)OP(=O)(O)OC[C@H]2O[C@@H](n3ccc(=O)[nH]c3=O)[C@H](O)[C@@H]2O)[C@H](O)[C@@H](O)[C@@H]1O` were, in that order, 1650 nM, 227 nM and 490 nM.
As to `O=c1ccn([C@@H]2O[C@H](COP(=O)(O)OP(=O)(O)OP(=O)(O)OP(=O)(O)Oc3cccc(Cl)c3)[C@@H](O)[C@H]2O)c(=O)[nH]1`, the EC50 on P2Y purinoceptor 6 [3] worked out at 3690 nM; at P2Y purinoceptor 2 [2] it was 840 nM. Also, the result on P2Y purinoceptor 4 [7] was inactive.
Consider `O=c1ccn([C@@H]2O[C@H](COP(=O)(O)OP(=O)(O)C(Cl)(Cl)P(=O)(O)O)[C@@H](O)[C@H]2O)c(=O)[nH]1`, for which the Activity on P2Y purinoceptor 6 [6] is less than 50%. Further, the result on P2Y purinoceptor 4 [7] was inactive. For the same molecule, the EC50 at P2Y purinoceptor 2 [2] was found to be 9600 nM.
With `O=c1nc(NOCCCc2ccccc2)ccn1[C@@H]1O[C@H](COP(=O)(O)OP(=O)(O)OP(=O)(O)O)[C@@H](O)[C@H]1O`, the EC50 is 740 nM on P2Y purinoceptor 6 [3], 23 nM at P2Y purinoceptor 4 [1] and 640 nM on P2Y purinoceptor 2 [2].
Consider `O=c1[nH]/c(=N\OCc2ccccc2)ccn1[C@@H]1O[C@H](COP(=O)(O)OP(=O)(O)OP(=O)(O)OP(=O)(O)O[C@H]2O[C@H](CO)[C@@H](O)[C@H](F)[C@H]2O)[C@@H](O)[C@H]1O`, for which the concentration for a half-maximal effect (EC50) is 7510 nM on P2Y purinoceptor 6 [3], 670 nM on P2Y purinoceptor 4 [1] and 2640 nM at P2Y purinoceptor 2 [2].
For `O=c1ccn([C@@H]2O[C@H](COP(=O)(O)OP(=O)(O)OP(=O)(O)OP(=O)(O)Oc3ccccc3)[C@@H](O)[C@H]2O)c(=O)[nH]1`, the outcome on P2Y purinoceptor 6 [6] and at P2Y purinoceptor 4 [7] was inactive. Moreover, the EC50 at P2Y purinoceptor 2 [2] came out at 2760 nM.
Turning to `O=c1ccn([C@@H]2O[C@H](COP(=O)(O)OP(=O)(O)OP(=O)(O)OP(=O)(O)O[C@H]3O[C@H](CO)[C@@H](O)[C@H](O)[C@H]3F)[C@@H](O)[C@H]2O)c(=O)[nH]1`, the Activity on P2Y purinoceptor 2 [5], at P2Y purinoceptor 6 [6] and on P2Y purinoceptor 4 [7] was less than 50% each time.
In the case of `O=c1ccn([C@@H]2O[C@H](COP(=O)(O)OP(=O)(O)OP(=O)(O)OP(=O)(O)O[C@H]3OC[C@@H](O)[C@H](O)[C@H]3O)[C@@H](O)[C@H]2O)c(=O)[nH]1`, the EC50 stood at 4900 nM at P2Y purinoceptor 6 [3], 620 nM on P2Y purinoceptor 4 [1] and 2770 nM at P2Y purinoceptor 2 [2].
For `O=c1ccn([C@@H]2O[C@H](COP(=O)(O)OP(=O)(O)OP(=O)(O)OP(=O)(O)O)[C@@H](O)[C@H]2O)c(=O)[nH]1`, the EC50 came to 7300 nM on P2Y purinoceptor 4 [1] and 3900 nM on P2Y purinoceptor 2 [2].
In the case of `O=c1ccn([C@@H]2O[C@H](COP(=O)(O)OP(=O)(O)C(Cl)(Cl)P(=O)(O)OP(=O)(O)O[C@H]3O[C@H](CO)[C@@H](O)[C@H](O)[C@H]3O)[C@@H](O)[C@H]2O)c(=O)[nH]1`, the Activity at P2Y purinoceptor 2 [5] is less than 50%. In addition, the result at P2Y purinoceptor 6 [6] and at P2Y purinoceptor 4 [7] was inactive.
Turning to `O=c1ccn([C@@H]2O[C@H](COP(=O)(O)OP(=O)(O)C(Cl)(Cl)P(=O)(O)O)[C@@H](O)[C@H]2O)c(=S)[nH]1`, the result at P2Y purinoceptor 6 [6] and at P2Y purinoceptor 4 [7] was inactive.
As to `O=c1[nH]/c(=N\OCCc2ccccc2)ccn1[C@@H]1O[C@H](COP(=O)(O)OP(=O)(O)OP(=O)(O)O)[C@@H](O)[C@H]1O`, the Ratio EC50 was 16 at P2Y purinoceptor 2 [4] and 17 in the experiment on 1321-N1.

In general, EC50 refers to the concentration needed to bring the measured effect to its halfway point.

The record behind these values is ChEMBL document CHEMBL1782004, “Pyrimidine nucleotides with 4-alkyloxyimino and terminal tetraphosphate δ-ester modifications as selective agonists of the P2Y(4) receptor” (J Med Chem, 2011).
